According to ChEMBL document CHEMBL4834428:

Assays:
[1] = compound: N#Cc1ccccc1CN1CC(C(N)=O)Oc2ccccc21; experiment: Uncompetitive inhibition of His6-tagged SIRT1 (unknown origin) expressed in Escherichia coli BL21 (DE3) assessed as change in Vmax at 800 nM measured every 2 mins for 30 mins in presence of NAD+ and ATP by […] based Michaelis-Menten analysis (reference value: 860 to 1326 AU/min); conditions: Homo sapiens
Summary of the method: (§1)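 Continuous assay, triplicates: 100 nM His6-SirT1 catalytic domain, ~270 nM FLucK529ac, inhibitor 100–1600 nM in sirtuin buffer 2 plus luciferase buffer (0.5 mM ATP, 0.5 mM luciferin, pH 7.8).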

[2] = compound: N#Cc1ccccc1CN1CC(C(N)=O)Oc2ccccc21; experiment: Uncompetitive inhibition of His6-tagged SIRT1 (unknown origin) expressed in Escherichia coli BL21 (DE3) assessed as change in Vmax at 1600 nM measured every 2 mins for 30 mins in presence of NAD+ and ATP by […] based Michaelis-Menten analysis (reference value: 860 to 1326 AU/min); conditions: Homo sapiens; summary of the method: as §1
[3] = compound: N#Cc1ccccc1CN1CC(C(N)=O)Oc2ccccc21; experiment: Uncompetitive inhibition of His6-tagged SIRT1 (unknown origin) expressed in Escherichia coli BL21 (DE3) assessed as change in Km at 800 nM measured every 2 mins for 30 mins in presence of NAD+ and ATP by […] based Michaelis-Menten analysis (reference value: 54.3 to 57.6 uM); conditions: Homo sapiens; summary of the method: as §1
[4] = compound: N#Cc1ccccc1CN1CC(C(N)=O)Oc2ccccc21; experiment: Uncompetitive inhibition of His6-tagged SIRT1 (unknown origin) expressed in Escherichia coli BL21 (DE3) assessed as change in Km at 1600 nM measured every 2 mins for 30 mins in presence of NAD+ and ATP by […] based Michaelis-Menten analysis (reference value: 54.3 to 57.6 uM); conditions: Homo sapiens; summary of the method: as §1
[5] = substrate: N#Cc1ccccc1CN1CC(C(N)=O)Oc2ccccc21; conditions: Homo sapiens; dose 100.0 nM, time 30.0 min
[6] = substrate: N#Cc1ccccc1CN1CC(C(N)=O)Oc2ccccc21; conditions: Homo sapiens; dose 200.0 nM, time 30.0 min
[7] = substrate: N#Cc1ccccc1CN1CC(C(N)=O)Oc2ccccc21; conditions: Homo sapiens; dose 400.0 nM, time 30.0 min
[8] = substrate: N#Cc1ccccc1CN1CC(C(N)=O)Oc2ccccc21; conditions: Homo sapiens; dose 100.0 nM, time 30.0 min; remark: listed apart in the source
[9] = substrate: N#Cc1ccccc1CN1CC(C(N)=O)Oc2ccccc21; conditions: Homo sapiens; dose 200.0 nM, time 30.0 min; remark: listed apart in the source
[10] = substrate: N#Cc1ccccc1CN1CC(C(N)=O)Oc2ccccc21; conditions: Homo sapiens; dose 400.0 nM, time 30.0 min; remark: listed apart in the source

B1: NAD-dependent protein deacetylase sirtuin-1 (Homo sapiens), Q96EB6 (protein)
chain: MADEAALALQPGGSPSAAGADREAASSPAGEPLRKRPRRDGPGLERSPGEPGGAAPEREVPAAARGCPGAAAAALWREAEAEAAAAGGEQEAQATAAAGEGDNGPGLQGPSREPPLADNLYDEDDDDEGEEEEEAAAAAIGYRDNLLFGDEIITNGFHSCESDEEDRASHASSSDWTPRPRIGPYTFVQQHLMIGTDPRTILKDLLPETIPPPELDDMTLWQIVINILSEPPKRKKRKDINTIEDAVKLLQECKKIIVLTGAGVSVSCGIPDFRSRDGIYARLAVDFPDLPDPQAMFDIEYFRKDPRPFFKFAKEIYPGQFQPSLCHKFIALSDKEGKLLRNYTQNIDTLEQVAGIQRIIQCHGSFATASCLICKYKVDCEAVRGDIFNQVVPRCPRCPADEPLAIMKPEIVFFGENLPEQFHRAMKYDKDEVDLLIVIGSSLKVRPVALIPSSIPHEVPQILINREPLPHLHFDVELLGDCDVIINELCHRLGGEYAKLCCNPVKLSEITEKPPRTQKELAYLSELPPTPLHVSEDSSSPERTSPPDSSVIVTLLDQAAKSNDDLDVSESKGCMEEKPQEVQTSRNVESIAEQMENPDLKNVGSSTGEKNERTSVAGTVRKCWPNRVAKEQISRRLDGNQYLFLPPNRYIFHGAEVYSDSEDDVLSSSSCGSNSDSGTCQSPSLEEPMEDESEIEEFYNGLEDEPDVPERAGGAGFGTDGDDQEAINEAISVKQEVTDMNYPSNKS
[1]
  Vmax: 304 AU/min
[2]
  Vmax: 208 AU/min
[3]
  Km: 10 µM
[4]
  Km: 4.9 µM
[5]
  Vmax: 864 AU/min
[6]
  Vmax: 673 AU/min
[7]
  Vmax: 522 AU/min
[8]
  Km: 47.7 µM
[9]
  Km: 34.6 µM
[10]
  Km: 23.8 µM
